The record followed here is ChEMBL document CHEMBL1143105, “Potent and selective small molecule NS3 serine protease inhibitors of Hepatitis C virus with dichlorocyclopropylproline as P2 residue” (Bioorg Med Chem, 2008).

*1 amine or outer side, *2 acyl side, *3 side chain or, on linkers, in order; H or OH if unused. Where a SMILES comes first, the peptide text is derived from it. [ ]: non-standard residue; d: D form. The star is where a group is joined. Pro(3R,4S-CMe2) = CC1(C)[C@@H]2[C@@H](C(=O)O)NC[C@@H]21; Pro(3S,4R-CCl2) = O=C(O)[C@H]1NC[C@H]2[C@@H]1C2(Cl)Cl; X2 = O=C(C(=O)[*:2])C(CC1CCC1)N[*:1]; X1 = O=C(C(=O)[*:2])C(CC1CC1)N[*:1]; X3 = CCCC(N[*:1])C(=O)C(=O)[*:2]; Chg = N[C@H](C(=O)O)C1CCCCC1; Phg = N[C@H](C(=O)O)c1ccccc1; Tle = CC(C)(C)[C@H](N)C(=O)O; Boc = CC(C)(C)OC(=O)*

A word on the Ki: it is the equilibrium dissociation constant of an inhibitor or competing ligand from its target. Usually bioavailability stands for dose-corrected exposure relative to a reference, in per cent. As usually defined, the half-life is the time in which the quantity being followed falls by half. One may read the EC50 as the midpoint of the concentration-response curve. For orientation: AUC means concentration integrated over time.

The nature of series [1]: Inhibition of hepatitis C virus NS3 serine protease. Details: species or system Hepacivirus hominis.
A short description of series [2]: Oral bioavailability in monkey. The series is classed as ADME, organism-based, Macaca mulatta. The following applies: rhesus monkey, in vivo.
Series [3] can be described thus: Half life in monkey. The class given is ADME, organism-based, Macaca mulatta. The following applies: rhesus monkey, in vivo.
The next series deals with Hepatitis C virus. The series can be described thus: Antiviral activity in hepatitis C virus by cell based replicon assay. The series is classed as functional, organism-based, Hepacivirus hominis. Background: In antiviral work, replicon cells carry a viral genome segment that copies itself.
Series [4] can be described thus: AUC in dog at 3 mg/kg, po. The series is classed as ADME, organism-based, Canis lupus familiaris. Details: dose 3 mg/kg, route oral. The following applies: plasma. Put shortly: (§1)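 AUC is given in µM h. Compounds were tested as mixtures of two diastereomers at the P1 α-centre, with the isomer ratio varying slightly by compound.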
Series [5] in a line: AUC in rat at 10 mg/kg, iv. The class given is ADME, organism-based. Details: dose 10 mg/kg, route intravenous. Conditions: plasma.
Series [6] can be described thus: AUC in monkey at 3 mg/kg, po. The series is classed as ADME, organism-based, Macaca mulatta. The following applies: rhesus monkey, plasma. Details: dose 3 mg/kg, route oral.
A short description of series [7]: Half life in rat. The class given is ADME, organism-based. The following applies: in vivo.
Series [8] is described as follows: AUC in dog at 2.2 mg/kg, iv. Conditions: plasma. Details: dose 2.2 mg/kg, route intravenous. The class given is ADME, organism-based, Canis lupus familiaris. Put shortly: as §1
Series [9] can be described thus: Oral bioavailability in dog. The series is classed as ADME, organism-based, Canis lupus familiaris. Conditions: in vivo.
Series [10] in a line: AUC in rat at 10 mg/kg, po. The class given is ADME, organism-based. Details: dose 10 mg/kg, route oral. Conditions: plasma.
Series [11] can be described thus: Oral bioavailability in rat. The following applies: in vivo. The class given is ADME, organism-based.
Series [12] is described as follows: Half life in dog. The following applies: in vivo. The series is classed as ADME, organism-based, Canis lupus familiaris.
The nature of series [13]: AUC in monkey at 2.2 mg/kg, iv. The series is classed as ADME, organism-based, Macaca mulatta. Details: dose 2.2 mg/kg, route intravenous. Conditions: rhesus monkey, plasma.
Series [14] can be described thus: AUC in dog at 0.6 mg/kg, iv. The class given is ADME, organism-based, Canis lupus familiaris. Conditions: plasma. Details: dose 0.6 mg/kg, route intravenous. The method in brief:
as §1

A short description of series [15]: AUC in dog at 1.5 mg/kg, po. The class given is ADME, organism-based, Canis lupus familiaris. Details: dose 1.5 mg/kg, route oral. Conditions: plasma. Put shortly:
as §1

Series [16] in a line: AUC in monkey at 0.6 mg/kg, iv. The series is classed as ADME, organism-based, Macaca mulatta. Details: dose 0.6 mg/kg, route intravenous. Conditions: rhesus monkey, plasma. The method in brief: as §1
Series [17] is described as follows: AUC in monkey at 1.5 mg/kg, po. The series is classed as ADME, organism-based, Macaca mulatta. Details: dose 1.5 mg/kg, route oral. The following applies: rhesus monkey, plasma. The method in brief: as §1
Series [18] is described as follows: AUC in rat at 7.5 mg/kg, po. The class given is ADME, organism-based. Details: dose 7.5 mg/kg, route oral. Conditions: plasma. Put shortly:
as §1

Series [19] can be described thus: AUC in rat at 6 mg/kg, iv. The series is classed as ADME, organism-based. Details: dose 6 mg/kg, route intravenous. The following applies: plasma. Put shortly: as §1

Regarding `C=CCNC(=O)C(=O)C(CCC)NC(=O)[C@@H]1[C@@H]2[C@H](CN1C(=O)[C@@H](NC(=O)NC(C)(C)C)C1CCCCC1)C2(Cl)Cl` (stereo partly specified), the Ki in series [1] came to 100 nM.

`CC(C)(C)OC(=O)N[C@H](C(=O)N1C[C@H]2[C@@H]([C@H]1C(=O)NC(CC1CC1)C(=O)C(N)=O)C2(Cl)Cl)C1CCCCC1` (stereo partly specified): the bioavailability was 8% in series [2], 2% in series [9] and 26% in [11]. The half-life in [3] was 9.6 h; in [7], 4.4 h; in [12], 16 h. The same molecule had an EC50 in the series on Hepatitis C virus of 500 nM. Moreover, the AUC was determined as 0.07 µM·h in series [4]; 10.7 µM·h in series [5]; 0.13 µM·h in [6]; 2.6 µM·h in series [8]; 2.7 µM·h in [10]; 1.2 µM·h in series [13]. Also, in series [1], the Ki stood at 11 nM.

In the series on Hepatitis C virus, `C[C@@H](NC(=O)N[C@H](C(=O)N1C[C@H]2[C@@H]([C@H]1C(=O)NC(CC1CCC1)C(=O)C(N)=O)C2(Cl)Cl)C1CCCCC1)C(C)(C)C` (stereo partly specified) had an EC50 of 40 nM. This molecule also returned a Ki in series [1] of 10 nM.

`CC(C)(OC(=O)N[C@H](C(=O)N1C[C@H]2[C@@H]([C@H]1C(=O)NC(CC1CCC1)C(=O)C(N)=O)C2(Cl)Cl)C1CCCCC1)C(F)(F)F` (stereo partly specified) displayed a Ki in series [1] of 65 nM.

With `CC(C)(C)NC(=O)N[C@H](C(=O)N1C[C@H]2[C@@H]([C@H]1C(=O)NC(CC1CCC1)C(=O)C(N)=O)C2(Cl)Cl)C1Cc2ccccc2C1` (stereo partly specified), in series [1], the Ki stood at 30 nM.

`C=CCNC(=O)C(=O)C(CCC)NC(=O)[C@@H]1[C@@H]2[C@H](CN1C(=O)[C@@H](NC(=O)OC(C)(C)C)C1CCCCC1)C2(Cl)Cl` (stereo partly specified) registered a Ki in series [1] of 90 nM.

In the case of `CC(C)(C)OC(=O)N[C@H](C(=O)N1C[C@H]2[C@@H]([C@H]1C(=O)NC(CC1CCC1)C(=O)C(N)=O)C2(Cl)Cl)C(C)(C)C` (stereo partly specified), the bioavailability in series [2] came to 50%; in [9], 10%; in series [11], 12%. Moreover, the values for the half-life in [3], in [7] and in [12] were 1.1 h, 5.6 h and 6.3 h, respectively. Further, the EC50 in the series on Hepatitis C virus stood at 100 nM. The AUC is 0.61 µM·h in series [4]; 2.6 µM·h in [5]; 0.77 µM·h in series [6]; 4.5 µM·h in [8]; 0.3 µM·h in series [10]; 1.2 µM·h in [13]. In series [1], this molecule had a Ki of 9 nM.

With `NC(=O)C(=O)C(CC1CCC1)NC(=O)[C@@H]1[C@@H]2[C@H](CN1C(=O)[C@@H](NC(=O)NC1CCCCC1)C1CCCCC1)C2(Cl)Cl` (stereo partly specified), in series [1], the affinity, expressed as Ki, was 15 nM.

The molecule `CCCC(NC(=O)[C@@H]1[C@@H]2[C@H](CN1C(=O)[C@@H](NC(=O)NC(C)(C)C)C1CCCCC1)C2(Cl)Cl)C(=O)C(N)=O` (stereo partly specified) had a Ki in series [1] of 20 nM.

In the case of `CC(C)(C)OC(=O)N[C@H](C(=O)N1C[C@H]2[C@@H]([C@H]1C(=O)NC(CC1CCC1)C(=O)C(N)=O)C2(Cl)Cl)C1Cc2ccccc2C1` (stereo partly specified), the Ki in [1] was found to be 60 nM.

Regarding `NC(=O)C(=O)C(CC1CCC1)NC(=O)[C@@H]1[C@@H]2[C@H](CN1C(=O)[C@@H](NC(=O)OC1CC3CCC1C3)C1CCCCC1)C2(Cl)Cl` (stereo partly specified), a half-maximal effect in the series with Hepatitis C virus (EC50) was put at 200 nM. The molecule also displayed an AUC in [10] of 0.75 µM·h. The molecule further gave a Ki in [1] of 60 nM.

Take `CC(C)(C)NC(=O)N[C@H](C(=O)N1C[C@H]2[C@@H]([C@H]1C(=O)NC(CC1CCC1)C(=O)C(N)=O)C2(Cl)Cl)C1CCCCC1` (stereo partly specified): in the series on Hepatitis C virus, the EC50 is 300 nM. This molecule registered an area under the curve (AUC) in [10] of 0.32 µM·h. Besides, the affinity in series [1], expressed as Ki, was 6 nM.

In turn, `CCCC(NC(=O)[C@@H]1[C@@H]2[C@H](CN1C(=O)[C@@H](NC(=O)OC(C)(C)C)C1CCCCC1)C2(Cl)Cl)C(=O)C(N)=O` (stereo partly specified) returned a Ki in series [1] of 36 nM.

Turning to `CC(C)(C)OC(=O)N[C@H](C(=O)N1C[C@H]2[C@@H]([C@H]1C(=O)NC(CC1CCC1)C(=O)C(N)=O)C2(Cl)Cl)C1CCCCC1` (stereo partly specified), the values for the bioavailability in series [2] and in [9] were 4% and 2%, respectively. In addition, the half-life in series [3] was 1.9 h; in series [12], 4.7 h. Further, the AUC in series [14] was 2 µM·h; in series [15] it was 0.1 µM·h; in [16], 0.6 µM·h; in series [17] it was 0.06 µM·h; in [10], 2.4 µM·h. Besides, the EC50 in the series on Hepatitis C virus was 300 nM. The molecule also displayed a Ki in [1] of 17 nM.

In turn, `C=CCCC(NC(=O)[C@@H]1[C@@H]2[C@H](CN1C(=O)[C@@H](NC(=O)NC(C)(C)C)C1CCCCC1)C2(Cl)Cl)C(=O)C(=O)NCC=C` (stereo partly specified) displayed a Ki in series [1] of 44 nM.

In the case of `CC(C)(C)NC(=O)N[C@H](C(=O)N1C[C@H]2[C@@H]([C@H]1C(=O)NC(CC1CCC1)C(=O)C(N)=O)C2(Cl)Cl)C(C)(C)C` (stereo partly specified), the AUC in series [18] turned out to be 0.12 µM·h; in series [19], 1.9 µM·h. The EC50 in the series with Hepatitis C virus was determined as 200 nM. The half-life in series [7] was 2.7 h. In addition, the Ki in [1] turned out to be 7 nM. The molecule also returned a bioavailability in series [11] of 5%.

In the case of `CN(C)C(=O)[C@@H](NC(=O)CNC(=O)C(=O)C(CC1CC1)NC(=O)[C@@H]1[C@@H]2[C@H](CN1C(=O)[C@@H](NC(=O)OC(C)(C)C)C1CCCCC1)C2(Cl)Cl)c1ccccc1` (stereo partly drawn) (Boc-[Chg][Pro(3S,4R-CCl2)][X1]G[Phg]-NMe2), the Ki in series [1] amounted to 7 nM.

The molecule `CN(C)C(=O)[C@@H](NC(=O)CNC(=O)C(=O)C(CC1CCC1)NC(=O)[C@@H]1[C@@H]2[C@H](CN1C(=O)[C@@H](NC(=O)OC(C)(C)C)C1CCCCC1)C2(Cl)Cl)c1ccccc1` (stereo partly drawn) (Boc-[Chg][Pro(3S,4R-CCl2)][X2]G[Phg]-NMe2) had a Ki in series [1] of 9 nM.

`CCCC(NC(=O)[C@@H]1[C@@H]2[C@H](CN1C(=O)[C@@H](NC(=O)OC(C)(C)C)C1CCCCC1)C2(Cl)Cl)C(=O)C(=O)NCC(=O)N[C@H](C(=O)N(C)C)c1ccccc1` (stereo partly drawn) (Boc-[Chg][Pro(3S,4R-CCl2)][X3]G[Phg]-NMe2) gave a Ki in series [1] of 15 nM.

Turning to `CN(C)C(=O)[C@@H](NC(=O)CNC(=O)C(=O)C(CC1CC1)NC(=O)[C@@H]1[C@@H]2[C@H](CN1C(=O)[C@@H](NC(=O)OC(C)(C)C)C(C)(C)C)C2(C)C)c1ccccc1` (stereo partly drawn) (Boc-[Tle][Pro(3R,4S-CMe2)][X1]G[Phg]-NMe2), the bioavailability in series [2] stood at 1%; in series [11], 4%. In addition, the EC50 with Hepatitis C virus turned out to be 40 nM. Moreover, the affinity in [1] corresponds to a Ki of 3.8 nM.

Turning to `CC(C)(C)NC(=O)N[C@H](C(=O)N1C[C@H]2[C@@H]([C@H]1C(=O)NC(CC1CCC1)C(=O)C(N)=O)C2(C)C)C(C)(C)C` (stereo partly specified) [BOCEPREVIR], in the series on Hepatitis C virus, a half-maximal effect (EC50) was put at 200 nM. The molecule further showed a Ki in series [1] of 14 nM.
